# Experimental data taken from ChEMBL document CHEMBL1649256, “Comparison of assessment of oxygen consumption, Etest, and CLSI M38-A2 broth microdilution methods for evaluation of the susceptibility of Aspergillus fumigatus to posaconazole” (2009).
# Experiments:
# Format in all cases: functional
# Aspergillus fumigatus [1] = test: Antimicrobial activity against Aspergillus fumigatus isolate 20 after 48 hrs by Etest; details: isolate 20, 48 h
# Method in brief: (§1)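 Posaconazole Etest strips placed on RPMI 1640 agar with 2% glucose, pH 7.0, and run per the strip maker's instructions. Incubation at 35°C, with the MIC read at 24 h and at 48 h.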
# Aspergillus fumigatus [2] = test: Antimicrobial activity against Aspergillus fumigatus isolate 45 after 24 hrs by Etest; details: isolate 45, 24 h
# Aspergillus fumigatus [3] = test: Antimicrobial activity against Aspergillus fumigatus isolate 46 after 24 hrs by Etest; details: isolate 46, 24 h
# Aspergillus fumigatus [4] = test: Antimicrobial activity against Aspergillus fumigatus isolate 32 after 24 hrs by Etest; details: isolate 32, 24 h
# Method in brief: (§2)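 Posaconazole Etest strips on RPMI 1640 agar with 2% glucose, pH 7.0, run per the strip maker's instructions. Incubated at 35°C. MIC read at 24 h and at 48 h, matching the time in each line.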
# Aspergillus fumigatus [5] = test: Antimicrobial activity against Aspergillus fumigatus isolate 7 after 24 hrs by Etest; details: isolate 7, 24 h
# Aspergillus fumigatus [6] = test: Antimicrobial activity against Aspergillus fumigatus isolate 40 after 24 hrs by Etest; details: isolate 40, 24 h; method in brief: as §2
# Aspergillus fumigatus [7] = test: Antimicrobial activity against Aspergillus fumigatus isolate 10 by oxygen consumption method
# Method in brief: (§3)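 Conidial suspension in RPMI 1640 broth with posaconazole at 0.25 and 2 μg/ml. Tubes agitated 12 h at 37°C in a biological oxygen monitor. Available oxygen was monitored continuously, and the MIC was assigned from the oxygen quantification.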
# Aspergillus fumigatus [8] = test: Antimicrobial activity against Aspergillus fumigatus isolate 6 by CLSI M38-A2 broth microdilution method
# Aspergillus fumigatus [9] = test: Antimicrobial activity against Aspergillus fumigatus isolate 7 by CLSI M38-A2 broth microdilution method
# Aspergillus fumigatus [10] = test: Antimicrobial activity against Aspergillus fumigatus isolate 50 after 24 hrs by Etest; details: isolate 50, 24 h
# Aspergillus fumigatus [11] = test: Antimicrobial activity against Aspergillus fumigatus isolate 18 after 48 hrs by Etest; details: isolate 18, 48 h; method in brief: as §1
# Aspergillus fumigatus [12] = test: Antimicrobial activity against Aspergillus fumigatus isolate 43 by oxygen consumption method
# Aspergillus fumigatus [13] = test: Antimicrobial activity against Aspergillus fumigatus isolate 37 by oxygen consumption method
# Method in brief: (§4)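 Conidial suspension in RPMI 1640 broth, tested at two posaconazole levels (0.25 and 2 μg/ml). Agitated for 12 h at 37°C in a biological oxygen monitor. MIC derived from continuous monitoring and quantification of the available oxygen.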
# Aspergillus fumigatus [14] = test: Antimicrobial activity against Aspergillus fumigatus isolate 40 by CLSI M38-A2 broth microdilution method
# Method in brief: (§5)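 CLSI M38-A2 broth microdilution with posaconazole. MIC taken as the lowest concentration with no visible growth at 48 h. C. parapsilosis ATCC 22019 and C. krusei ATCC 6258 were included as QC strains in every run.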
# Aspergillus fumigatus [15] = test: Antimicrobial activity against Aspergillus fumigatus isolate 47 by oxygen consumption method
# Aspergillus fumigatus [16] = test: Antimicrobial activity against Aspergillus fumigatus isolate 44 by CLSI M38-A2 broth microdilution method
# Aspergillus fumigatus [17] = test: Antimicrobial activity against Aspergillus fumigatus isolate 19 by CLSI M38-A2 broth microdilution method
# Method in brief: (§6)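 Posaconazole broth microdilution follows CLSI M38-A2. The MIC is the lowest concentration with no visible growth at 48 h. Candida parapsilosis ATCC 22019 and Candida krusei ATCC 6258 were included as QC strains in every run.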
# Aspergillus fumigatus [18] = test: Antimicrobial activity against Aspergillus fumigatus isolate 37 after 48 hrs by Etest; details: isolate 37, 48 h; method in brief: as §2
# Aspergillus fumigatus [19] = test: Antimicrobial activity against Aspergillus fumigatus isolate 29 by oxygen consumption method
# Method in brief: (§7)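 Conidial suspension in RPMI 1640 broth, 1.5 ml, with two drug concentrations (0.25 and 2 μg/ml). Tubes agitated 12 h at 37°C in a biological oxygen monitor. Available oxygen monitored continuously and quantified to assign the MIC.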
# Aspergillus fumigatus [20] = test: Antimicrobial activity against Aspergillus fumigatus isolate 43 after 48 hrs by Etest; details: isolate 43, 48 h; method in brief: as §2
# Aspergillus fumigatus [21] = test: Antimicrobial activity against Aspergillus fumigatus isolate 47 after 48 hrs by Etest; details: isolate 47, 48 h
# Aspergillus fumigatus [22] = test: Antimicrobial activity against Aspergillus fumigatus isolate 43 after 24 hrs by Etest; details: isolate 43, 24 h; method in brief: as §2
# Aspergillus fumigatus [23] = test: Antimicrobial activity against Aspergillus fumigatus isolate 42 after 48 hrs by Etest; details: isolate 42, 48 h; method in brief: as §2
# Aspergillus fumigatus [24] = test: Antimicrobial activity against Aspergillus fumigatus isolate 50 after 48 hrs by Etest; details: isolate 50, 48 h
# Aspergillus fumigatus [25] = test: Antimicrobial activity against Aspergillus fumigatus isolate 18 by CLSI M38-A2 broth microdilution method; method in brief: as §6
# Aspergillus fumigatus [26] = test: Antimicrobial activity against Aspergillus fumigatus isolate 44 after 48 hrs by Etest; details: isolate 44, 48 h
# Aspergillus fumigatus [27] = test: Antimicrobial activity against Aspergillus fumigatus isolate 3 after 24 hrs by Etest; details: isolate 3, 24 h
# Method in brief: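 Etest strips on RPMI 1640 agar with 2% glucose, pH 7.0, run per manufacturer's instructions. Incubated at 35°C; MIC read at 24 h.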
# Aspergillus fumigatus [28] = test: Antimicrobial activity against Aspergillus fumigatus isolate 34 by CLSI M38-A2 broth microdilution method; method in brief: as §5
# Aspergillus fumigatus [29] = test: Antimicrobial activity against Aspergillus fumigatus isolate 45 after 48 hrs by Etest; details: isolate 45, 48 h
# Aspergillus fumigatus [30] = test: Antimicrobial activity against Aspergillus fumigatus isolate 36 after 48 hrs by Etest; details: isolate 36, 48 h; method in brief: as §2
# Aspergillus fumigatus [31] = test: Antimicrobial activity against Aspergillus fumigatus isolate 34 after 48 hrs by Etest; details: isolate 34, 48 h; method in brief: as §2
# Aspergillus fumigatus [32] = test: Antimicrobial activity against Aspergillus fumigatus isolate 23 by oxygen consumption method; method in brief: as §7
# Aspergillus fumigatus [33] = test: Antimicrobial activity against Aspergillus fumigatus isolate 1 after 24 hrs by Etest; details: isolate 1, 24 h; method in brief: as §1
# Aspergillus fumigatus [34] = test: Antimicrobial activity against Aspergillus fumigatus isolate 10 after 48 hrs by Etest; details: isolate 10, 48 h; method in brief: as §1
# Aspergillus fumigatus [35] = test: Antimicrobial activity against Aspergillus fumigatus isolate 9 after 24 hrs by Etest; details: isolate 9, 24 h
# Aspergillus fumigatus [36] = test: Antimicrobial activity against Aspergillus fumigatus isolate 32 by oxygen consumption method; method in brief: as §4
# Aspergillus fumigatus [37] = test: Antimicrobial activity against Aspergillus fumigatus isolate 16 by CLSI M38-A2 broth microdilution method; method in brief: as §6
# Aspergillus fumigatus [38] = test: Antimicrobial activity against Aspergillus fumigatus isolate 5 after 48 hrs by Etest; details: isolate 5, 48 h
# Aspergillus fumigatus [39] = test: Antimicrobial activity against Aspergillus fumigatus isolate 7 by oxygen consumption method
# Aspergillus fumigatus [40] = test: Antimicrobial activity against Aspergillus fumigatus isolate 1 by oxygen consumption method; method in brief: as §3
# Aspergillus fumigatus [41] = test: Antimicrobial activity against Aspergillus fumigatus isolate 39 after 24 hrs by Etest; details: isolate 39, 24 h; method in brief: as §2
# Aspergillus fumigatus [42] = test: Antimicrobial activity against Aspergillus fumigatus isolate 23 by CLSI M38-A2 broth microdilution method
# Method in brief: (§8)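 Reference broth microdilution per CLSI M38-A2. MIC read as absence of visible growth at 48 h. C. parapsilosis ATCC 22019 and C. krusei ATCC 6258 QC strains run in each test session.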
# Aspergillus fumigatus [43] = test: Antimicrobial activity against Aspergillus fumigatus isolate 36 after 24 hrs by Etest; details: isolate 36, 24 h; method in brief: as §2
# Aspergillus fumigatus [44] = test: Antimicrobial activity against Aspergillus fumigatus isolate 5 by oxygen consumption method
# Aspergillus fumigatus [45] = test: Antimicrobial activity against Aspergillus fumigatus isolate 27 by CLSI M38-A2 broth microdilution method; method in brief: as §8
# Aspergillus fumigatus [46] = test: Antimicrobial activity against Aspergillus fumigatus isolate 42 by oxygen consumption method; method in brief: as §4
smiles,measurement,setting,value
CC[C@@H]([C@H](C)O)n1ncn(-c2ccc(N3CCN(c4ccc(OC[C@@H]5CO[C@@](Cn6cncn6)(c6ccc(F)cc6F)C5)cc4)CC3)cc2)c1=O [POSACONAZOLE],MIC,Aspergillus fumigatus [1],0.25 µg/mL
same,MIC,Aspergillus fumigatus [2],0.125 µg/mL
same,MIC,Aspergillus fumigatus [3],0.125 µg/mL
same,MIC,Aspergillus fumigatus [4],0.25 µg/mL
same,MIC,Aspergillus fumigatus [5],0.25 µg/mL
same,MIC,Aspergillus fumigatus [6],0.125 µg/mL
same,MIC,Aspergillus fumigatus [7],≤ 0.25 µg/mL
same,MIC,Aspergillus fumigatus [8],0.125 µg/mL
same,MIC,Aspergillus fumigatus [9],0.25 µg/mL
same,MIC,Aspergillus fumigatus [10],0.25 µg/mL
same,MIC,Aspergillus fumigatus [11],0.25 µg/mL
same,MIC,Aspergillus fumigatus [12],≤ 0.25 µg/mL
same,MIC,Aspergillus fumigatus [13],≤ 0.25 µg/mL
same,MIC,Aspergillus fumigatus [14],0.125 µg/mL
same,MIC,Aspergillus fumigatus [15],≤ 0.25 µg/mL
same,MIC,Aspergillus fumigatus [16],0.06 µg/mL
same,MIC,Aspergillus fumigatus [17],0.5 µg/mL
same,MIC,Aspergillus fumigatus [18],0.125 µg/mL
same,MIC,Aspergillus fumigatus [19],≤ 0.25 µg/mL
same,MIC,Aspergillus fumigatus [20],0.06 µg/mL
same,MIC,Aspergillus fumigatus [21],≤ 0.03 µg/mL
same,MIC,Aspergillus fumigatus [22],≤ 0.03 µg/mL
same,MIC,Aspergillus fumigatus [23],0.125 µg/mL
same,MIC,Aspergillus fumigatus [24],0.25 µg/mL
same,MIC,Aspergillus fumigatus [25],0.125 µg/mL
same,MIC,Aspergillus fumigatus [26],0.06 µg/mL
same,MIC,Aspergillus fumigatus [27],1 µg/mL
same,MIC,Aspergillus fumigatus [28],0.125 µg/mL
same,MIC,Aspergillus fumigatus [29],0.125 µg/mL
same,MIC,Aspergillus fumigatus [30],0.06 µg/mL
same,MIC,Aspergillus fumigatus [31],≤ 0.03 µg/mL
same,MIC,Aspergillus fumigatus [32],≤ 0.25 µg/mL
same,MIC,Aspergillus fumigatus [33],8 µg/mL
same,MIC,Aspergillus fumigatus [34],0.25 µg/mL
same,MIC,Aspergillus fumigatus [35],0.25 µg/mL
same,MIC,Aspergillus fumigatus [36],≤ 0.25 µg/mL
same,MIC,Aspergillus fumigatus [37],0.125 µg/mL
same,MIC,Aspergillus fumigatus [38],> 16 µg/mL
same,MIC,Aspergillus fumigatus [39],≤ 0.25 µg/mL
same,MIC,Aspergillus fumigatus [40],≥ 0.5 µg/mL
same,MIC,Aspergillus fumigatus [41],1 µg/mL
same,MIC,Aspergillus fumigatus [42],0.125 µg/mL
same,MIC,Aspergillus fumigatus [43],0.06 µg/mL
same,MIC,Aspergillus fumigatus [44],≥ 0.5 µg/mL
same,MIC,Aspergillus fumigatus [45],0.125 µg/mL
same,MIC,Aspergillus fumigatus [46],≤ 0.25 µg/mL
